Measurements published in ChEMBL document CHEMBL1806443, “Novel imidazo[4,5-b]pyridine and triaza-benzo[c]fluorene derivatives: synthesis, antiproliferative activity and DNA binding studies” (Eur J Med Chem, 2011).
The source made the active and inactive calls. The rule behind the calls is not given here.

Key:
[1] = tested on: WI-38; test: Antiproliferative activity against human WI38 cells after 72 hrs by MTT assay; format: cell-based
How it was run: (§1)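 Monolayer cells in DMEM with 10% FBS, 2 mM L-glutamine, penicillin and streptomycin at 37 °C, 5% CO2. Seeded at 3000-6000 cells/well by doubling time on day 0. Five 10-fold dilutions (0.01–100 µM) were added and incubated 72 h. MTT read-out, converted to percentage growth. IC50 by linear regression between bracketing concentrations. Quadruplicate points, three independent experiments, ANOVA/Tukey p<0.05.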

[2] = tested on: MIA PaCa-2; test: Antiproliferative activity against human MIAPaCa2 cells after 72 hrs by MTT assay; format: functional, cell-based; how it was run: as §1
[3] = tested on: SW-620; test: Antiproliferative activity against human SW620 cells after 72 hrs by MTT assay; format: functional, cell-based; how it was run: as §1
[4] = tested on: HEp-2; test: Antiproliferative activity against human Hep2 cells after 72 hrs by MTT assay; format: functional, cell-based; how it was run: as §1
[5] = tested on: SK-BR-3; test: Antiproliferative activity against human SKBR3 cells after 72 hrs by MTT assay; format: functional, cell-based; how it was run: as §1
[6] = tested on: MCF7; test: Antiproliferative activity against human MCF7 cells after 72 hrs by MTT assay; format: functional, cell-based; how it was run: as §1
[7] = tested on: HeLa; test: Antiproliferative activity against human HeLa cells after 72 hrs by MTT assay; format: functional, cell-based; how it was run: as §1
[8] = tested on: WI-38; test: Cytostatic activity against human WI38 cells at 1 to 10 uM after 72 hrs by MTT assay; format: ADME, cell-based; details: wi-38, 72 h
How it was run: (§2)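 Monolayers in DMEM with 10% FBS, 2 mM L-glutamine, penicillin and streptomycin (37 °C, 5% CO2) were seeded at 3000–6000 cells/well on day 0. Five 10-fold dilutions (0.01–100 µM) were added, followed by 72-h incubation and MTT read-out. Absorbances were converted to percentage growth by the NIH formulae. Each point was run in quadruplicate in three experiments; ANOVA with Tukey test.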

[9] = tested on: SW-620; test: Cytostatic activity against human SW620 cells at 1 to 10 uM after 72 hrs by MTT assay; format: functional, cell-based; how it was run: as §2
[10] = tested on: MIA PaCa-2; test: Cytostatic activity against human MIAPaCa2 cells at 1 to 10 uM after 72 hrs by MTT assay; format: functional, cell-based; how it was run: as §2
[11] = tested on: SK-BR-3; test: Cytostatic activity against human SKBR3 cells at 1 to 10 uM after 72 hrs by MTT assay; format: functional, cell-based; how it was run: as §2
[12] = tested on: HEp-2; test: Cytostatic activity against human Hep2 cells at 1 to 10 uM after 72 hrs by MTT assay; format: functional, cell-based; how it was run: as §2
[13] = tested on: MCF7; test: Cytostatic activity against human MCF7 cells at 1 to 10 uM after 72 hrs by MTT assay; format: functional, cell-based; how it was run: as §2
[14] = tested on: HeLa; test: Cytostatic activity against human HeLa cells at 1 to 10 uM after 72 hrs by MTT assay; format: functional, cell-based; how it was run: as §2
[15] = tested on: WI-38; test: Antiproliferative activity against human WI38 cells at 0.1 to 10 uM after 72 hrs by MTT assay; format: cell-based; details: wi-38, 72 h; how it was run: as §1
[16] = tested on: MIA PaCa-2; test: Antiproliferative activity against human MIAPaCa2 cells at 0.1 to 10 uM after 72 hrs by MTT assay; format: functional, cell-based; how it was run: as §1
[17] = tested on: SK-BR-3; test: Antiproliferative activity against human SKBR3 cells at 0.1 to 10 uM after 72 hrs by MTT assay; format: functional, cell-based; how it was run: as §1
[18] = tested on: SW-620; test: Antiproliferative activity against human SW620 cells at 0.1 to 10 uM after 72 hrs by MTT assay; format: functional, cell-based; how it was run: as §1
[19] = tested on: HEp-2; test: Antiproliferative activity against human Hep2 cells at 0.1 to 10 uM after 72 hrs by MTT assay; format: functional, cell-based; how it was run: as §1
[20] = tested on: MCF7; test: Antiproliferative activity against human MCF7 cells at 0.1 to 10 uM after 72 hrs by MTT assay; format: functional, cell-based; how it was run: as §1
[21] = tested on: HeLa; test: Antiproliferative activity against human HeLa cells at 0.1 to 10 uM after 72 hrs by MTT assay; format: functional, cell-based; how it was run: as §1

Row | Structure (SMILES) | IC50 ([1]; Homo sapiens, WI-38, 72 h) | IC50 ([2]; Homo sapiens, MIA PaCa-2, 72 h) | IC50 ([3]; Homo sapiens, SW-620, 72 h) | IC50 ([4]; Homo sapiens, HEp-2, 72 h) | IC50 ([5]; Homo sapiens, SK-BR-3, 72 h) | IC50 ([6]; Homo sapiens, MCF7, 72 h) | IC50 ([7]; Homo sapiens, HeLa, 72 h) | Activity [8] | Activity [9] | Activity [10] | Activity [11] | Activity [12] | Activity [13] | Activity [14] | also measured
1 | Clc1cccnc1/C=C/c1nc2ncccc2[nH]1 | > 100 µM | > 100 µM | > 100 µM | > 100 µM | 53.1 µM | > 100 µM | > 100 µM | – | – | – | – | – | – | – | –
2 | N#Cc1ccc(/C=C/c2nc3ncccc3[nH]2)cc1 | > 100 µM | > 100 µM | > 100 µM | 84.9 µM | 86.6 µM | 12.9 µM | 47.1 µM | – | – | – | – | – | – | – | –
3 | c1cnc2ccc3nc4ncccc4n3c2c1 | > 100 µM | > 100 µM | > 100 µM | > 100 µM | > 100 µM | > 100 µM | > 100 µM | – | – | – | – | – | – | – | –
4 | O=c1[nH]cc(F)c(=O)[nH]1 [FLUOROURACIL] | 18.5 µM | 11.5 µM | 3.38 µM | > 100 µM | 38.2 µM | 42 µM | 10.3 µM | – | – | – | – | – | – | – | –
5 | Nc1ccc2c(ccc3nc4ncc(Br)cc4n32)c1 [listing 1 of 3 here] | 85.4 µM | 33 µM | 38.6 µM | 14.1 µM | 7.76 µM | 61.7 µM | 30.9 µM | Toxic | – | – | – | – | – | – | –
6 | O=[N+]([O-])c1ccc2c(ccc3nc4ncccc4n32)c1 | 75.7 µM | > 100 µM | > 100 µM | > 100 µM | 42.7 µM | > 100 µM | 52.8 µM | – | – | – | – | – | – | – | –
7 | C(=C\c1nc2ncccc2[nH]1)/c1ccccc1 | 3.87 µM | 4.39 µM | 4.64 µM | 3.89 µM | 2.06 µM | 7.57 µM | 2.22 µM | Toxic | Active | Active | Active | Active | Active | Active | –
8 | N#Cc1ccc2ccc3nc4ncccc4n3c2c1 | 51.5 µM | > 100 µM | > 100 µM | 47.3 µM | 67.7 µM | > 100 µM | 39.5 µM | – | – | – | – | – | – | – | –
9 | Nc1ccc2c(ccc3nc4ncc(Br)cc4n32)c1 [listing 2 of 3 here] | – | – | – | – | – | – | – | – | – | – | – | – | – | – | IC50 ([1]; wi-38): 85.1 µM; IC50 ([2]; mia paca-2): 40.3 µM; IC50 ([3]; sw-620): 40.7 µM; IC50 ([4]; hep-2): 21.6 µM; IC50 ([5]; sk-br-3): 7.56 µM; IC50 ([6]; mcf7): 67.3 µM; IC50 ([7]; hela): 37.7 µM
10 | c1ccc2c(c1)ccc1nc3ncccc3n12 [7,8,11b-triazabenzo[c]fluorene] | 47.4 µM | 80.5 µM | 78.3 µM | 52.3 µM | 83.5 µM | 75.5 µM | 14.3 µM | – | – | – | – | – | – | – | –
11 | O=[N+]([O-])c1ccc(Cl)c(/C=C/c2nc3ncc(Br)cc3[nH]2)c1 | 6.48 µM | 30.6 µM | 7.99 µM | 0.91 µM | 59.9 µM | 8.81 µM | 3.68 µM | Toxic | Active | Active | Active | Active | Active | Active | –
12 | O=[N+]([O-])c1ccc2c(ccc3nc4ncc(Br)cc4n32)c1 | > 100 µM | 63.5 µM | 61.2 µM | 31.1 µM | 8.11 µM | > 100 µM | 13.4 µM | – | – | – | – | – | – | – | –
13 | Clc1ccccc1/C=C/c1nc2ncccc2[nH]1 | > 100 µM | 59.1 µM | 50.9 µM | 29.3 µM | 5.79 µM | 25.6 µM | 31.6 µM | Toxic | Active | Active | Active | Active | Active | Active | –
14 | Nc1ccc2c(ccc3nc4ncccc4n32)c1 | – | – | – | – | – | – | – | – | – | – | – | – | – | – | IC50 ([2]; mia paca-2): 43.4 µM; IC50 ([3]; sw-620): 25.9 µM; IC50 ([4]; hep-2): 26.7 µM; IC50 ([5]; sk-br-3): 3.64 µM; IC50 ([6]; mcf7): 56 µM; IC50 ([7]; hela): 27.2 µM
15 | N#Cc1ccc(/C=C/c2nc3ncc(Br)cc3[nH]2)cc1 | 6.76 µM | 8.17 µM | 7.11 µM | 5.69 µM | 4.31 µM | 7.82 µM | 2.88 µM | Toxic | Active | Active | Active | Active | Active | Active | –
16 | O=[N+]([O-])c1ccc(Cl)c(/C=C/c2nc3ncccc3[nH]2)c1 | 61.6 µM | 38.8 µM | 52 µM | 49.4 µM | 1.8 µM | 53.6 µM | 45.1 µM | – | – | – | – | – | – | – | –
17 | Brc1cnc2nc3ccc4ccc(C5=NCCN5)cc4n3c2c1.Cl | 3.71 µM | 4.74 µM | 3.67 µM | 4.01 µM | 5.52 µM | 8.43 µM | 1.1 µM | Toxic | Active | Active | Active | Active | Active | Active | Activity [15]: Toxic; Activity [16]: Active; Activity [17]: Active; Activity [18]: Active; Activity [19]: Active; Activity [20]: Active; Activity [21]: Active
18 | C[n+]1cccc2c1nc1ccc3cc([N+](=O)[O-])ccc3n12 | > 100 µM | > 100 µM | 26.7 µM | 31.5 µM | 33.6 µM | > 100 µM | 11.4 µM | – | – | – | – | – | – | – | –
19 | Nc1ccc2c(ccc3nc4ncc(Br)cc4n32)c1 [listing 3 of 3 here] | – | – | – | – | – | – | – | – | Active | Active | Active | Active | Active | Active | –
